Residue numbers refer to the chain shown, from its start. Names may count otherwise. Read-outs that look alike come from different tables or passages of the source. No end group written: not given here.
What was measured:
[1] = target: SPOP^MATH (Homo sapiens, UniProt O43791); assay: Surface Plasmon Resonance; type: binding; conditions: Surface Plasmon Resonance (BIACORE), wildtype SPOP^MATH
Outline: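 SPOP MATH domain expressed in E. coli BL21(DE3) GOLD as a GST fusion and purified by affinity, ion-exchange and gel-filtration chromatography. Binding of substrate-derived SPOP-binding-consensus peptides was measured by surface plasmon resonance on a BIACORE3000, and binding constants were reported.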

[2] = target: Puc^1-390 (Drosophila); assay: AUC
[3] = target: Puc^1-390 (Drosophila); assay: AUC; remark: listed apart in the source
[4] = target: Puc^93-107 (Drosophila); assay: SPR
[5] = target: the molecule itself; assay: crystal structure
[6] = target: SPOP^MATH (human, UniProt O43791 28-166); assay: crystal structure
[7] = target: the molecule itself; assay: AUC
[8] = target: Cul3^NTD (UniProt Q13618 1-384); assay: AUC
Chain of Cul3^NTD (Q13618 1-384): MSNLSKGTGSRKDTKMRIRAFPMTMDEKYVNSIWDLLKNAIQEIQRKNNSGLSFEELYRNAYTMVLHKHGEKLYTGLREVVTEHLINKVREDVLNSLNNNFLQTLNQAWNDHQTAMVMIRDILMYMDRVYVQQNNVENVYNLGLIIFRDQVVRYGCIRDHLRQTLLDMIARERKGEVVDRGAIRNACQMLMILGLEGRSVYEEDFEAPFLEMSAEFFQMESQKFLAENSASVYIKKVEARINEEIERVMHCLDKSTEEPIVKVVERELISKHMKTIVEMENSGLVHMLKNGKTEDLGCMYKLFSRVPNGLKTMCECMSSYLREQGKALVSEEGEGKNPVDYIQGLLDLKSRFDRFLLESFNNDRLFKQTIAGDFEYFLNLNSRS

MacroH2A^166-179: Synthetic peptide for the MacroH2A SPOP-binding region, residues 166-179 (KAASADSTTEGTPAD)
binding to SPOP^MATH (result in words) [1]: sufficient for binding

DSTTEGTPADGFTVL [MacroH2A pep2]
binding to SPOP^MATH (result in words) [1]: negligible binding

Ac-LACDEVTSTTSSSTA (N-terminus assumed) [Puc^93-107]
binding to SPOP^MATH (result in words) [1]: sufficient for binding

SPOP^MATH-BTB+ (from UniProt O43791 28-329) (domain or fragment)
stoichiometry N [2]: 2 SPOP per Puc | stoichiometry N [3]: 2 SPOP per Puc

SPOP^MATH (from UniProt O43791 28-166) (domain or fragment)
Kd [4]: 4 µM

B1: Gig^1-258 (domain or fragment, human, UniProt Q9H2C0 1-258, looked up)
chain: MAEGSAVSDPQHAARLLRALSSFREESRFCDAHLVLDGEEIPVQKNILAAASPYIRTKLNYNPPKDDGSTYKIELEGISVMVMREILDYIFSGQIRLNEDTIQDVVQAADLLLLTDLKTLCCEFLEGCIAAENCIGIRDFALHYCLHHVHYLATEYLETHFRDVSSTEEFLELSPQKLKEVISLEKLNVGNERYVFEAVIRWIAHDTEIRKVHMKDVMSALWVSGLDSSYLREQMLNEPLVREIVKECSNIPLSQPQQ
modifications: selenomethionines (structure phased by SAD)
binding result [5]: binds

NTLFPDVSSSTH [Ci SBC2 peptide]
binding result [6]: binds

DEVTSTTSSS [Puc SBC1_pep1]
binding result [6]: binds

B2: SPOP^MATH-BTB+ (domain or fragment, human, UniProt O43791 28-329, looked up)
chain: KVVKFSYMWTINNFSFCREEMGEVIKSSTFSSGANDKLKWCLRVNPKGLDEESKDYLSLYLLLVSCPKSEVRAKFKFSILNAKGEETKAMESQRAYRFVQGKDWGFKKFIRRDFLLDEANGLLPDDKLTLFCEVSVVQDSVNISGQNTMNMVKVPECRLADELGGLWENSRFTDCCLCVAGQEFQAHKAILAARSPVFSAMFEHEMEESKKNRVEINDVEPEVFKEMMCFIYTGKAPNLDKMADDLLAAADKYALERLKVMCEDALCSNLSVENAAEILILADLHSADQLKTQAVDFINYHA
binding result [7]: binds

B3: SPOP^BTB (domain or fragment, human, UniProt O43791 173-297, looked up)
chain: QNTMNMVKVPECRLADELGGLWENSRFTDCCLCVAGQEFQAHKAILAARSPVFSAMFEHEMEESKKNRVEINDVEPEVFKEMMCFIYTGKAPNLDKMADDLLAAADKYALERLKVMCEDALCSNL
stoichiometry N [8]: 1 SPOP per Cul3 (2:2)

KAASADSTTEGTPAD [MacroH2A_pep1]
binding result [6]: binds

B4: SPOP^BTB+ (domain or fragment, human, UniProt O43791 172-329, looked up)
chain: GQNTMNMVKVPECRLADELGGLWENSRFTDCCLCVAGQEFQAHKAILAARSPVFSAMFEHEMEESKKNRVEINDVEPEVFKEMMCFIYTGKAPNLDKMADDLLAAADKYALERLKVMCEDALCSNLSVENAAEILILADLHSADQLKTQAVDFINYHA
binding result [5]: binds | stoichiometry N [8]: 1 SPOP per Cul3 (2:2)

B5: SPOP^BTB+ L186D, L190D, L193D, I217K (domain or fragment, human, UniProt O43791 172-329, looked up)
chain: B4 chain with L15D, L19D, L22D, I46K
stoichiometry N [8]: 1 SPOP per Cul3 (1:1)
